pIC50: −log10 of the molar value. Calls of active or inactive are those of the source.
Legend:
HCT-116 [1] = assay: Induction of morphological changes in human HCT-116 cells assessed as intensive membrane ruffling and blebbing at 0.5 uM incubated for 48 hrs by scanning electron microscopic analysis; assay type: functional, cell-based
Summary of the method: (§1)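 HCT116 on coverslips, treated 48 h at 0.5 µM. Coverslips rinsed in PBS pH 7.4, fixed in 4% glutaraldehyde for 30 min at 4 °C, then imaged by scanning electron microscopy at 5000X and 20000X.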

HCT-116 [2] = assay: Induction of morphological changes in human HCT-116 cells assessed as reduction in cell clumps at 0.5 uM incubated for 48 hrs by inverted phase-contrast microscopic analysis; assay type: functional, cell-based
HCT-116 [3] = assay: Induction of cell death in human HCT-116 cells assessed as appearance of acidic vesicular organelles by measuring bright punctate dots in cytoplasm at 0.5 uM incubated for 48 hrs by acridine orange and ethidium bromide staining based fluorescence microscopic analysis; assay type: functional
Summary of the method: (§2)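 HCT116 on coverslips (5×10^4 cells/well), 24 h attachment, then exposed 48 h to 0.5 µM. PBS-washed and stained a few minutes with a 1:1 mix of acridine orange (100 µg/mL) and ethidium bromide (100 µg/mL). Viewed at once by fluorescence microscopy at 640X, scoring green vs orange nuclei and punctate cytoplasmic staining.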

HCT-116 [4] = assay: Induction of intracellular ROS generation in human HCT-116 cells at IC50 by DCFH-DA staining based analysis; assay type: functional, cell-based; conditions: time 24-48 hrs, TDE = time-dependent effect
Summary of the method: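 HCT116 plated at 5×10^3 cells/well, grown overnight, then exposed 24 h or 48 h at the IC50 concentration. Loaded with 10 µM DCFH-DA for 30 min at 37 °C, medium swapped for PBS. Fluorescence read at ex 488/em 525 nm, normalized to cell number from a parallel MTT assay and to untreated cells. Triplicate, mean ±SD, Student's t-test.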

MCF7 [5] = assay: Induction of morphological changes in human MCF7 cells assessed as reduction in cell clumps at 1 uM incubated for 48 hrs by inverted phase-contrast microscopic analysis; assay type: functional, cell-based
MCF7 [6] = assay: Cytotoxicity against human MCF7 cells assessed as inhibition of cell proliferation incubated for 48 hrs by MTT assay; assay type: functional, cell-based; conditions: MCF7, 48 h
Summary of the method: (§3)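 Cells kept in DMEM with 10% heat-inactivated FBS, penicillin/streptomycin, 37 °C, 5% CO2. Plated at 5×10^3 cells/well and left 24 h, then exposed 48 h to 80, 20, 5, 1.25, 0.31 and 0.078 µM (diluted from 5 mM DMSO stocks). MTT added for 2 h at 37 °C, formazan dissolved in DMSO, A570 read. Blank subtracted, viability taken relative to untreated cells. IC50 from a sigmoidal fit of % inhibition vs log concentration. Three experiments, each in triplicate.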

MCF7 [7] = assay: Induction of morphological changes in human MCF7 cells assessed as development of long elongations from filamentous protrusions resembling filopodia at 1 uM incubated for 48 hrs by inverted phase-contrast microscopic analysis; assay type: functional, cell-based
HCT-116 [8] = assay: Inhibition of epithelial mesenchymal transition in human HCT-116 cells assessed as effect on vimentin protein expression at 0.5 uM incubated for 48 hrs by Western blot analysis; assay type: functional, cell-based
HCT-116 [9] = assay: Induction of morphological changes in human HCT-116 cells assessed as appearance of actin rich long elongations at 0.5 uM incubated for 48 hrs by rhodamine-phalloidin staining based fluorescence microscopic analysis; assay type: functional, cell-based
Summary of the method: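 HCT116 on coverslips, treated 48 h at 0.5 µM. Fixed in cold methanol 15 min, permeabilized 15 min in 0.1% Triton X-100/PBS. Stained with 0.165 µM rhodamine-phalloidin for 40 min in the dark at room temperature. Imaged at 640X.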

HCT-116 [10] = assay: Induction of cell death in human HCT-116 cells assessed as appearance of neutral pH vacuoles originated from engulfment of extracellular fluid at 0.5 uM incubated for 48 hrs by acridine orange and ethidium bromide staining based fluorescence microscopic analysis; assay type: functional; summary of the method: as §2
HCT-116 [11] = assay: Cytotoxicity against human HCT-116 cells assessed as reduction in colony formation treated for 48 hrs and measured after 10 days post last treatment by crystal violet staining based analysis; assay type: functional, cell-based; conditions: dose 0.1-5 µM, time 9.0 day, in the assay text read “7 days” for “10 days”
Summary of the method: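 HCT116 seeded at 5×10^4 cells/well. After 24 h, treated 48 h at 0.1–0.5 and 5 µM, then grown a further 7 days. Fixed and stained 30 min with 6.0% glutaraldehyde plus 0.5% crystal violet, then washed. Dye taken up in 5% acetic acid and read at 592 nm.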

TERT-RPE1 = assay: Induction of morphological changes in hTERT-RPE1 cells at 5 uM incubated for 48 hrs by inverted phase-contrast microscopic analysis; assay type: toxicity, cell-based; conditions: human, tert-rpe1, 48 h
HCT-116 [12] = assay: Induction of apoptosis in human HCT-116 cells assessed as nuclear fragmentation at 0.5 uM incubated for 48 hrs by Hoechst 33342 staining based analysis; assay type: functional, cell-based
Summary of the method: (§4)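 HCT116 on coverslips at 5×10^4 cells/well, treated 48 h at 0.5 µM after 24 h attachment. PBS-washed, stained 10 min with Hoechst 33342 (final 1 µg/ml). Nuclei inspected at once by fluorescence microscopy at 640X for chromatin condensation and nuclear fragmentation.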

HCT-116 [13] = assay: Induction of apoptosis in human HCT-116 cells assessed as chromatin condensation at 0.5 uM incubated for 48 hrs by Hoechst 33342 staining based analysis; assay type: functional, cell-based; summary of the method: as §4
HCT-116 [14] = assay: Induction of morphological changes in human HCT-116 cells assessed as massive vacuolization at 0.5 uM incubated for 48 hrs by scanning electron microscopic analysis; assay type: functional, cell-based; summary of the method: as §1
HCT-116 [15] = assay: Upregulation of cofilin protein expression in human HCT-116 cells at 0.5 uM incubated for 48 hrs by Western blot analysis; assay type: functional, cell-based
HCT-116 [16] = assay: Induction of morphological changes in human HCT-116 cells assessed as alteration in intercellular adhesion at 0.5 uM incubated for 48 hrs by scanning electron microscopic analysis; assay type: functional, cell-based; summary of the method: as §1
HCT-116 [17] = assay: Induction of autophagy in human HCT-116 cells assessed as effect on Atg-7 protein expression at 0.5 uM incubated for 48 hrs by Western blot analysis; assay type: functional, cell-based
HCT-116 [18] = assay: Induction of morphological changes in human HCT-116 cells assessed as development of long elongations from filamentous protrusions resembling filopodia at 0.5 uM incubated for 48 hrs by inverted phase-contrast microscopic analysis; assay type: functional, cell-based
[19] = Cytotoxicity against hTERT-RPE1 cells assessed as inhibition of cell proliferation incubated for 48 hrs by MTT assay; assay type: toxicity, cell-based, TERT-RPE1; conditions: human; summary of the method: as §3
HCT-116 [20] = assay: Induction of morphological changes in human HCT-116 cells assessed as appearance of flattened cells at 0.5 uM incubated for 48 hrs by inverted phase-contrast microscopic analysis; assay type: functional, cell-based
HCT-116 [21] = assay: Induction of cell death in human HCT-116 cells assessed as membrane blebbing at 0.5 uM incubated for 48 hrs by acridine orange and ethidium bromide staining based fluorescence microscopic analysis; assay type: functional; summary of the method: as §2
HCT-116 [22] = assay: Induction of cell death in human HCT-116 cells assessed as loss of membrane integrity at 0.5 uM incubated for 48 hrs by acridine orange and ethidium bromide staining based fluorescence microscopic analysis; assay type: functional; summary of the method: as §2
HCT-116 [23] = assay: Induction of cell death in human HCT-116 cells assessed as effect on Bcl2 protein expression at 0.5 uM incubated for 48 hrs by Western blot analysis; assay type: functional, cell-based
HCT-116 [24] = assay: Inhibition of epithelial mesenchymal transition in human HCT-116 cells assessed as effect on E-cadherin protein expression at 0.5 uM incubated for 48 hrs by Western blot analysis; assay type: functional, cell-based

O=C(c1cc(Br)ccc1O)c1[nH]c(Br)c(Cl)c1Br
6.14: pIC50 (MCF7 [6])
86.6 µM: IC50 at 48 h [19]
active: Activity (HCT-116 [1]) | Activity (HCT-116 [2]) | Activity (HCT-116 [3]) | Activity (HCT-116 [4]) Tde | Activity (MCF7 [5]) | Activity (MCF7 [7]) | Activity (HCT-116 [9]) | Activity (HCT-116 [10]) | Activity (HCT-116 [11]) Dose-Dependent Effect | Activity (HCT-116 [14]) | Activity (HCT-116 [15]) | Activity (HCT-116 [16]) | Activity (HCT-116 [17]) | Activity (HCT-116 [18]) | Activity (HCT-116 [20]) | Activity (HCT-116 [21]) | Activity (HCT-116 [22]) | Activity (HCT-116 [23])
Non-Toxic: Activity (TERT-RPE1)
inactive: inhibition (HCT-116 [8]) | Activity (HCT-116 [12]) | Activity (HCT-116 [13]) | inhibition (HCT-116 [24])

O=C(c1cc(Br)ccc1O)c1[nH]c(Cl)c(Br)c1Br
Non-Toxic: Activity (TERT-RPE1)
inactive: inhibition (HCT-116 [8]) | Activity (HCT-116 [12]) | Activity (HCT-116 [13]) | inhibition (HCT-116 [24])
6.19: pIC50 (MCF7 [6])
61.5 µM: IC50 at 48 h [19]
active: Activity (HCT-116 [1]) | Activity (HCT-116 [2]) | Activity (HCT-116 [3]) | Activity (HCT-116 [4]) Tde | Activity (MCF7 [5]) | Activity (MCF7 [7]) | Activity (HCT-116 [9]) | Activity (HCT-116 [10]) | Activity (HCT-116 [11]) Dose-Dependent Effect | Activity (HCT-116 [14]) | Activity (HCT-116 [15]) | Activity (HCT-116 [16]) | Activity (HCT-116 [17]) | Activity (HCT-116 [18]) | Activity (HCT-116 [20]) | Activity (HCT-116 [21]) | Activity (HCT-116 [22]) | Activity (HCT-116 [23])

O=C(c1cc(Br)cc(Br)c1O)c1[nH]c(Br)c(Br)c1Br
Non-Toxic: Activity (TERT-RPE1)
inactive: inhibition (HCT-116 [8]) | Activity (HCT-116 [12]) | Activity (HCT-116 [13]) | inhibition (HCT-116 [24])
active: Activity (HCT-116 [1]) | Activity (HCT-116 [2]) | Activity (HCT-116 [3]) | Activity (HCT-116 [4]) Tde | Activity (MCF7 [5]) | Activity (MCF7 [7]) | Activity (HCT-116 [9]) | Activity (HCT-116 [10]) | Activity (HCT-116 [14]) | Activity (HCT-116 [15]) | Activity (HCT-116 [16]) | Activity (HCT-116 [18]) | Activity (HCT-116 [20]) | Activity (HCT-116 [21]) | Activity (HCT-116 [22]) | Activity (HCT-116 [23])
5.92: pIC50 (MCF7 [6])
57.7 µM: IC50 at 48 h [19]

O=C(c1cc(Br)ccc1O)c1[nH]c(Br)c(Br)c1Br
inactive: inhibition (HCT-116 [8]) | Activity (HCT-116 [12]) | Activity (HCT-116 [13]) | inhibition (HCT-116 [24])
Non-Toxic: Activity (TERT-RPE1)
62.8 µM: IC50 at 48 h [19]
6.21: pIC50 (MCF7 [6])
active: Activity (HCT-116 [1]) | Activity (HCT-116 [2]) | Activity (HCT-116 [3]) | Activity (HCT-116 [4]) Tde | Activity (MCF7 [5]) | Activity (MCF7 [7]) | Activity (HCT-116 [9]) | Activity (HCT-116 [10]) | Activity (HCT-116 [11]) Dose-Dependent Effect | Activity (HCT-116 [14]) | Activity (HCT-116 [15]) | Activity (HCT-116 [16]) | Activity (HCT-116 [17]) | Activity (HCT-116 [18]) | Activity (HCT-116 [20]) | Activity (HCT-116 [21]) | Activity (HCT-116 [22]) | Activity (HCT-116 [23])

O=C(c1cc(Br)ccc1O)c1[nH]c(Cl)c(Cl)c1Br
active: Activity (HCT-116 [1]) | Activity (HCT-116 [2]) | Activity (HCT-116 [3]) | Activity (HCT-116 [4]) Tde | Activity (MCF7 [5]) | Activity (MCF7 [7]) | Activity (HCT-116 [9]) | Activity (HCT-116 [10]) | Activity (HCT-116 [11]) Dose-Dependent Effect | Activity (HCT-116 [14]) | Activity (HCT-116 [15]) | Activity (HCT-116 [16]) | Activity (HCT-116 [17]) | Activity (HCT-116 [18]) | Activity (HCT-116 [20]) | Activity (HCT-116 [21]) | Activity (HCT-116 [22]) | Activity (HCT-116 [23])
Non-Toxic: Activity (TERT-RPE1)
175 µM: IC50 at 48 h [19]
inactive: inhibition (HCT-116 [8]) | Activity (HCT-116 [12]) | Activity (HCT-116 [13]) | inhibition (HCT-116 [24])
5.92: pIC50 (MCF7 [6])
